# Sampled rows, rich in hits. Any-hit rate of the full collection: about 8.2%.
# D1 mod – D1 CRE-luciferase signal change, two-sided – cell-based, HEK293 D1, dopamine EC30, D1 allosteric modulator project, primary screen | 5.9% of 58,000 active | dopamine EC30 potentiation; actives deviate in either direction | D(1A) dopamine receptor (Homo sapiens), P21728 | B-score at 10 µM;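 active = luminescence count or its row- and column-corrected plate score outside the 99.7% band of the plate's sample wells, on either side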
# RORa activator – activators of orphan receptor RORA, primary screen, cell-based, luminescence | Nuclear receptor ROR-alpha (Homo sapiens), P35398 | AID 560, 2006 | 1.5% of 65,000 active | activation, % at 10 µM | CHO-K1 Gal4-RORA LBD luciferase reporter; percent increase over mock-subtracted basal signal;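 active = activation above the mean of all tested compounds plus 3 SD, cut at about 49% in these data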
# M1 antag – antagonists of rat M1 muscarinic receptor. CHO-M1 cells, Fluo-4 calcium, ACh EC80 antagonist mode; active compounds read low. B-score at 10 µM. 3.4% of 64,000 active;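 active = calcium fluorescence response, raw or row-and-column corrected B-score, differing from the plate sample mean either way at a set confidence level, mostly lower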
# Target sequence (P08482 whole entry, looked up): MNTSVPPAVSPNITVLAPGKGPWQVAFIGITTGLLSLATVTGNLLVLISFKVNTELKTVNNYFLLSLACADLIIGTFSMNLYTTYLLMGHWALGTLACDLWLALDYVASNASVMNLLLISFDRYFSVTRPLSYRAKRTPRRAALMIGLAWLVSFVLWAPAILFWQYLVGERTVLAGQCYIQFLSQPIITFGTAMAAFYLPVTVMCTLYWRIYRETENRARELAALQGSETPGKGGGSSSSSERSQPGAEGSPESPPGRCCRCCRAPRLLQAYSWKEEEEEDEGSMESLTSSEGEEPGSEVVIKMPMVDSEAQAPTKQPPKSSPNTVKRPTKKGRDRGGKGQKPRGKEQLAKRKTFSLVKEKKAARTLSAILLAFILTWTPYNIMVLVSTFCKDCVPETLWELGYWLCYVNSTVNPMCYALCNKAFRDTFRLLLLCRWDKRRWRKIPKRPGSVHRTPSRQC
# HePTP inhibitor – inhibitors of human HePTP phosphatase, primary screen, biochemical, absorbance, leukemia target | inhibition, % at 20 µM | Tyrosine-protein phosphatase non-receptor type 7 (Homo sapiens), P35236 | 0.64% of 110,000 active | recombinant HePTP phosphatase activity, OD absorbance; in the data active = inhibition above about 50%
# SF1 activator – activators of human SF-1, primary screen, cell-based, CHO-K1, Gal4-SF-1 LBD, luciferase luminescence | AID 522, 2006 | CHO-K1 Gal4-SF-1 LBD luciferase reporter; % increase over DMSO SF-1-specific signal | Steroidogenic factor 1 (Homo sapiens), Q13285 | activation, % at 10 µM | 1.9% of 65,000 active;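 active = activation above the mean activation of all tested compounds plus 3 SD, cut at about 50% in these data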
#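 System: CHO-K1 cells with Gal4–hSF-1 LBD chimera plus Gal4-driven luciferase; quantity: 4,000 CHO-K1 cells per well; compound: one dose, 10 µM compound, 1% DMSO; times: 20 h compound treatment, 37 °C; measured by: SteadyLite luciferase luminescence; read-out: percent activation versus DMSO; benchmarks: DMSO and mock-transfected background; replicates: one test per compound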
# M1 ag – M1 muscarinic receptor agonists, primary screen, CHO-M1 cells, Fluo-4 calcium, agonist mode | Fluo-4 calcium fluorescence; active compounds read high | Muscarinic acetylcholine receptor M1 | B-score at 10 µM | 3% of 64,000 active;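 active = fluorescence rise, raw or as B-score row- and column-corrected plate score, outside the 99.7% band of its plate's samples, either direction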
# D1 PAM confirm – D1 receptor positive allosteric modulators, retest, confirmation, cell-based, HEK293 D1, CRE-luciferase, duplicate | shares compounds with D1 mod | dopamine EC30 potentiation; active compounds read high | luminescence at 10 µM | 88% of 2,200 active | AID 642, 2007;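 active = luminescence in either of two replicates above the same-plate mean plus 3 SD of the low-dose dopamine control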
# D1 no dopamine – D1 receptor agonism without dopamine, confirmation, mechanism study for D1 allosteric modulator project, cell-based, HEK293 D1, CRE-luciferase, secondary assay 1 | shares compounds with D1 mod | luminescence, no dopamine; active compounds read high | 0.8% of 1,900 active | AID 646, 2007 | luminescence at 10 µM; in the data active = luminescence above about 3900
# Isoprot counter – counter-screen for D1 modulators: isoproterenol response in HEK293 cells | HEK293 D1 CRE-luciferase, isoproterenol EC30 counter-screen | shares compounds with D1 mod | calls only at 10 µM | 63% of 2,200 active | AID 647;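 active = luminescence in either replicate above plate mean of wells with a partly effective reference agonist dose plus 3 SD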;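 note: isoproterenol raises cAMP through native beta-adrenoceptor Gs so signal bypasses D1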
# A number is an active result; . = inactive; / = not tested or not shown; + = active, no number.
SMILES,D1 mod,RORa activator,M1 antag,HePTP inhibitor,SF1 activator,M1 ag,D1 PAM confirm,D1 no dopamine,Isoprot counter
COc1ccccc1Nc1nc(C)cc(=O)[nH]1,.,.,.,.,.,.,/,/,/
COc1ccc(-c2coc3cc(O)ccc3c2=O)cc1OC,4.56,78.2,.,.,.,.,9756,.,.
Cn1cnc2c1c(=O)n(Cc1ccc(F)cc1Cl)c(=O)n2C,4,.,.,.,.,.,6528,.,.
COc1ccc(-c2noc(COc3ccc4ccccc4c3Br)n2)cc1OC,3.74,.,.,.,.,.,8636,.,.
C/C(Cl)=C\Cn1c(Nc2ccccc2)nc2c1c(=O)n(C)c(=O)n2C,14,.,.,.,.,.,11964,/,+
CC(=O)/C(C=Nc1cc(C(F)(F)F)ccc1Cl)=C(\C)O,/,/,/,.,/,/,/,/,/
O=C(/C=C/c1ccc(F)cc1)Nc1ccc(F)cc1,/,/,/,.,/,/,/,/,/
COc1ccc(-c2nnc(-c3cccnc3)o2)cc1OC,4.11,.,.,.,.,.,8388,/,+
CCc1ccc(NC(=O)CSc2ccc(Cl)cc2)cc1,/,/,/,.,/,/,/,/,/
N#CCCn1c(SCC(=O)NCC2CCCO2)nc2ccccc21 (stereo not drawn),.,.,.,.,.,.,/,/,/
O=C(CCN1C(=O)c2ccccc2C1=O)Nc1sc2c(c1C(=O)NCc1ccco1)CCCC2,.,.,.,.,.,.,/,/,/
O=C(/C=C/c1ccccc1Cl)Nc1ccc(S(=O)(=O)N2CCOCC2)cc1,/,/,/,.,/,/,/,/,/
COc1ccc(-c2noc(CCC(=O)Nc3cccnc3)n2)cc1OC,4.7,.,.,.,.,.,17976,.,.
C=CCn1c(-c2ccccc2)n[nH]c1=S,/,.,.,.,.,.,/,/,/
O=C(Oc1cccc(Oc2ccccc2)c1)N1CCOCC1,.,.,.,.,.,.,/,/,/
Cc1ccc(Cn2c(=O)c3c(ncn3C)n(C)c2=O)cc1,/,/,/,.,/,/,/,/,/
COc1ccc(-c2noc(COc3ccc(C)c(C)c3)n2)cc1OC,4.51,.,.,.,.,.,9288,/,+
CCn1cc(C(=O)OCc2ccc(F)cc2)c(=O)c2ccc(C)nc21,9.9,.,.,.,.,.,10188,.,+
COc1cccc(-n2c(O)c(C=Nc3cc(OC)c(OC)c(OC)c3)c(=O)[nH]c2=O)c1,/,/,/,.,/,/,/,/,/
O=C1Nc2ccc(S(=O)(=O)N3CCCC3)c3ccc(S(=O)(=O)N4CCCC4)c1c23,5.16,.,.,.,.,.,12808,/,+
COc1ccc(CC(=O)Nc2ccc(S(=O)(=O)N3CCCCCC3)cc2)cc1,/,/,/,.,/,/,/,/,/
CCOC(=O)C1CSc2[nH]c(=O)sc2C1c1ccccc1 (stereo not drawn),8.2,.,.,.,.,.,11512,.,+
C=CCN=C(NC#N)SCC(=O)c1cccc(OC)c1,12,.,.,.,.,.,10808,.,+
O=c1[nH]c(SCc2ccccc2Cl)nc2c1cnn2-c1ccccc1,7.6,.,.,.,.,.,.,/,+
CCSc1nc2cc(C(=O)OC)ccc2c(=O)n1CC,10.2,.,.,/,.,.,13500,.,+
CCn1cc(C(=O)OCC(=O)OC2CC(C)CCC2C(C)C)c(=O)c2ccc(C)nc21 (stereo not drawn),6.4,.,.,.,.,.,9780,.,.
